Test results from article PMC10666245 (ACS Omega, 2023).

Tests used:
mushroom tyrosinase [1] = assay: Mushroom tyrosinase inhibition, diphenolase assay; assay type: biochemical, Agaricus bisporus (mushroom); conditions: L-DOPA substrate; for % inhibition 500 μM ±SD Diphenolase: at 500 μM; for % inhibition ±SD Diphenolase: at 200 μM (asterisk)
How it was run: (§1)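 Test compound came from 10 mM DMSO stocks. […] Enzyme, diluted to 500 U/mL before plating, was preincubated 15 min with test compound, then substrate was added. A490 was read every 3 min up to 30 min.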

mushroom tyrosinase [2] = assay: Mushroom tyrosinase inhibition, monophenolase assay; assay type: biochemical, Agaricus bisporus (mushroom); conditions: L-tyrosine substrate; for pIC50 ±SEM Monophenolase: mushroom tyrosinase, pH 6.5
How it was run: as §1

[3] = Radical scavenging activity, DPPH assay; conditions: at 500 μM, 30 min, 37 °C
How it was run: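 DPPH (250 μM in methanol) was mixed with an equal volume of test compound prepared at 1 mM in methanol. Reference antioxidants were run alongside, with DMSO as negative control. A515 was read after 30 min at 37 °C, in triplicate. Scavenging = 100 × (control Abs − sample Abs)/control Abs.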

[4] = Cytotoxicity against mammalian cells; assay type: cell-based; conditions: mouse, NCTC clone L929 murine fibroblast cells
How it was run: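 Murine NCTC fibroblasts (ATCC clone 929) were grown in RPMI-1640 with 10% FBS, counted by hemocytometer and seeded at 6 × 10^4/well. They were exposed to test compound at 200–1.5 μM for 48 h at 37 °C in humidified 5% CO2. Viability was read by MTT, and CC50 was derived by nonlinear regression.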

Compound: O=C(c1ccc(O)c(O)c1)N1CCN(Cc2ccccc2)CC1 [Compound 1a, (4-Benzylpiperazin-1-yl)-(3,4-dihydroxyphenyl)methanone]
- % inhibition 500 μM ±SD Diphenolase (mushroom tyrosinase [1]): (37.0 ± 2.7%)
- pIC50 ±SEM Monophenolase (mushroom tyrosinase [2]): 4.42 ± 0.04

Compound: O=C(c1ccc(O)c(O)c1)N1CCN(c2ccccc2)CC1 [Compound 2a, (3,4-Dihydroxyphenyl)-(4-phenylpiperazin-1-yl)methanone]
- % inhibition 500 μM ±SD Diphenolase (mushroom tyrosinase [1]): (27.7 ± 3.0%)
- pIC50 ±SEM Monophenolase (mushroom tyrosinase [2]): 4.42 ± 0.04

Compound: O=C(/C=C/c1ccc(O)c(O)c1)N1CCN(Cc2ccccc2)CC1 [Compound 3a, (E)-1-(4-Benzylpiperazin-1-yl)-3-(3,4-dihydroxyphenyl)prop-2-en-1-one]
- radical scavenging activity (DPPH) [3]: 29%
- pIC50 ±SEM Diphenolase (mushroom tyrosinase [1]; mushroom tyrosinase, pH 6.5): 4.18 ± 0.03
- IC50 (mushroom tyrosinase [1]; read-out: IC50 tyrosinase inhibition, diphenolase): < 100 µM
- IC50 (mushroom tyrosinase [2]; read-out: IC50 tyrosinase inhibition, monophenolase): < 100 µM

Compound: O=C(c1ccc(O)cc1)N1CCN(Cc2ccccc2)CC1 [Compound 1d, (4-Benzylpiperazin-1-yl)-(4-hydroxyphenyl)methanone]
- % inhibition 500 μM ±SD Diphenolase (mushroom tyrosinase [1]): (35.2 ± 3.3%)
- pIC50 ±SEM Monophenolase (mushroom tyrosinase [2]): 4.11 ± 0.05

Compound: COc1cc(/C=C/C(=O)N2CCN(Cc3ccccc3)CC2)ccc1O [Compound 3b, (2E)-1-(4-Benzylpiperazin-1-yl)-3-(4-hydroxy-3-methoxyphenyl)prop-2-en-1-one]
- % inhibition 500 μM ±SD Diphenolase (mushroom tyrosinase [1]): (42.3 ± 3.4%)
- pIC50 ±SEM Monophenolase (mushroom tyrosinase [2]): 4.16 ± 0.02

Compound: COc1ccc(C(=O)N2CCC(Cc3ccccc3)CC2)cc1 [Compound 5c, 4-Benzyl-1-(4-methoxybenzoyl)piperidine]
- % inhibition 500 μM ±SD Diphenolase (mushroom tyrosinase [1]): (30.5 ± 1.6%)
- pIC50 ±SEM Monophenolase (mushroom tyrosinase [2]): 4.67 ± 0.01

Compound: COc1ccc(C(=O)N2CCN(Cc3ccccc3)CC2)cc1 [Compound 1c, (4-Benzylpiperazin-1-yl)-(4-methoxyphenyl)methanone]
- % inhibition 500 μM ±SD Diphenolase (mushroom tyrosinase [1]): (44.2 ± 3.0%)
- pIC50 ±SEM Monophenolase (mushroom tyrosinase [2]): 3.94 ± 0.06

Compound: O=C(/C=C/c1ccc(O)c(O)c1)N1CCC(Cc2ccccc2)CC1 [Compound 6a, (E)-1-(4-Benzyl-1-piperidyl)-3-(3,4-dihydroxyphenyl)prop-2-en-1-one]
- % inhibition ±SD Diphenolase (mushroom tyrosinase [1]): (18.5 ± 1.1%)
- pIC50 ±SEM Monophenolase (mushroom tyrosinase [2]): 4.56 ± 0.01

Compound: O=C(/C=C/c1ccc(O)c(O)c1)N1CCN(c2ccccc2)CC1 [Compound 4a, (E)-3-(3,4-Dihydroxyphenyl)-1-(4-phenylpiperazin-1-yl)prop-2-en-1-one]
- radical scavenging activity (DPPH) [3]: 65.0%
- CC50 at 48 h [4]: 57.2 ± 2 µM

Compound: COc1cc(/C=C/C(=O)N2CCN(c3ccccc3)CC2)ccc1O [Compound 4b, (E)-3-(4-Hydroxy-3-methoxyphenyl)-1-(4-phenylpiperazin-1-yl)prop-2-en-1-one]
- % inhibition 500 μM ±SD Diphenolase (mushroom tyrosinase [1]): (51.5 ± 3.2%)
- pIC50 ±SEM Monophenolase (mushroom tyrosinase [2]): 4.50 ± 0.04

Compound: COc1cc(C(=O)N2CCN(Cc3ccccc3)CC2)ccc1O [Compound 1b, (4-Benzylpiperazin-1-yl)(4-hydroxy-3-methoxyphenyl)methanone]
- % inhibition 500 μM ±SD Diphenolase (mushroom tyrosinase [1]): (41.6 ± 1.2%)
- pIC50 ±SEM Monophenolase (mushroom tyrosinase [2]): 4.49 ± 0.02

Compound: COc1cc(C(=O)N2CCN(c3ccccc3)CC2)ccc1O [Compound 2b, (4-Hydroxy-3-methoxyphenyl)-(4-phenylpiperazin-1-yl)methanone]
- % inhibition 500 μM ±SD Diphenolase (mushroom tyrosinase [1]): (24.3 ± 4.1%)
- pIC50 ±SEM Monophenolase (mushroom tyrosinase [2]): 3.85 ± 0.03

Compound: O=C(c1ccc(O)c(O)c1)N1CCC(Cc2ccccc2)CC1 [Compound 5a, (4-Benzyl-1-piperidyl)-(3,4-dihydroxyphenyl)methanone]
- radical scavenging activity (DPPH) [3]: 42%
- % inhibition ±SD Diphenolase (mushroom tyrosinase [1]): (30.9 ± 3.9%)
- pIC50 ±SEM Monophenolase (mushroom tyrosinase [2]): 4.74 ± 0.04

Compound: COc1cc(C(=O)N2CCC(Cc3ccccc3)CC2)ccc1O [Compound 5b, (4-Benzyl-1-piperidyl)-(4-hydroxy-3-methoxy-phenyl)methanone]
- radical scavenging activity (DPPH) [3]: 10%
- % inhibition ±SD Diphenolase (mushroom tyrosinase [1]): (13.2 ± 0.8%)
- pIC50 ±SEM Monophenolase (mushroom tyrosinase [2]): 4.99 ± 0.01

Compound: COc1ccc(C(=O)N2CCN(c3ccccc3)CC2)cc1 [Compound 2c, (4-Methoxyphenyl)-(4-phenylpiperazin-1-yl)methanone]
- % inhibition 500 μM ±SD Diphenolase (mushroom tyrosinase [1]): (31.1 ± 5.3%)
- pIC50 ±SEM Monophenolase (mushroom tyrosinase [2]): 3.54 ± 0.05

Compound: COc1ccc(/C=C/C(=O)N2CCN(Cc3ccccc3)CC2)cc1 [Compound 3c, (E)-1-(4-Benzylpiperazin-1-yl)-3-(4-methoxyphenyl)prop-2-en-1-one]
- % inhibition 500 μM ±SD Diphenolase (mushroom tyrosinase [1]): (43.5 ± 2.3%)
- pIC50 ±SEM Monophenolase (mushroom tyrosinase [2]): 3.86 ± 0.04

Compound: (E)-1-(1-Benzylpiperidin-4-yl)-3-(4-methoxyphenyl)prop-2-en-1-one [Compound 6c]
- % inhibition 500 μM ±SD Diphenolase (mushroom tyrosinase [1]): (22.1 ± 3.1%)
- pIC50 ±SEM Monophenolase (mushroom tyrosinase [2]): 4.85 ± 0.07

Compound: O=C(/C=C/c1ccc(O)cc1)N1CCN(Cc2ccccc2)CC1 [Compound 3d, (E)-1-(4-Benzylpiperazin-1-yl)-3-(4-hydroxyphenyl)prop-2-en-1-one]
- % inhibition 500 μM ±SD Diphenolase (mushroom tyrosinase [1]): (43.0 ± 2.9%)
- pIC50 ±SEM Monophenolase (mushroom tyrosinase [2]): 4.54 ± 0.03

Compound: O=C(/C=C/c1ccc(O)cc1)N1CCC(Cc2ccccc2)CC1 [Compound 6d, (E)-1-(4-Benzyl-1-piperidyl)-3-(4-hydroxyphenyl)prop-2-en-1-one]
- % inhibition ±SD Diphenolase (mushroom tyrosinase [1]): (20.3 ± 1.3%)
- % inhibition ±SD Monophenolase (mushroom tyrosinase [2]; at 200 μM (asterisk)): (48.3 ± 1.1%)

Compound: O=C(O)/C=C/c1ccc(O)cc1 [pCA, p-coumaric acid, reference compound]
- % inhibition 500 μM ±SD Diphenolase (mushroom tyrosinase [1]): (16.4 ± 13.0%)
- pIC50 ±SEM Monophenolase (mushroom tyrosinase [2]): 4.00 ± 0.01

Compound: O=C(c1ccc(Cl)cc1)N1CCN(Cc2ccccc2)CC1 [Compound 1e, 1-Benzyl-4-(4-chlorobenzoyl)piperazine]
- % inhibition 500 μM ±SD Diphenolase (mushroom tyrosinase [1]): (45.2 ± 7.6%)
- pIC50 ±SEM Monophenolase (mushroom tyrosinase [2]): 4.37 ± 0.04

Compound: O=C(c1ccc(O)cc1)N1CCC(Cc2ccccc2)CC1 [Compound 5d, (4-Benzyl-1-piperidyl)-(4-hydroxyphenyl)methanone]
- % inhibition ±SD Diphenolase (mushroom tyrosinase [1]): (14.7 ± 1.6%)
- pIC50 ±SEM Monophenolase (mushroom tyrosinase [2]): 4.59 ± 0.01

Compound: COc1cc(/C=C/C(=O)N2CCC(Cc3ccccc3)CC2)ccc1O [Compound 6b, (E)-1-(4-Benzyl-1-piperidyl)-3-(4-hydroxy-3-methoxy-phenyl)prop-2-en-1-one]
- radical scavenging activity (DPPH) [3]: 28%
- % inhibition ±SD Diphenolase (mushroom tyrosinase [1]): (12.0 ± 1.5%)
- pIC50 ±SEM Monophenolase (mushroom tyrosinase [2]): 4.53 ± 0.01
